Experiments:
Assay type in all cases: functional
A498 = assay: Cytotoxicity against human A498 cells assessed as growth inhibition after at 30 ug/ml 48 hrs by SRB assay; details: A498, 48 h
How it was run: (§1)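 Adherent cells were seeded at 5000–40 000 cells/well according to doubling time and preincubated 24 h at 37 °C in 5% CO2 and humidified air. Drug was diluted in complete medium with 50 µg/mL gentamicin and exposed for 48 h under the same conditions. Cells were fixed in situ with cold TCA (10% final, 60 min, 4 °C), stained with 0.4% SRB in 1% HOAc, solubilized in 10 mM Tris base, and read at 515 nm.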

PC-3 = assay: Cytotoxicity against human PC-3 cells assessed as growth inhibition after at 30 ug/ml 48 hrs by SRB assay; details: PC-3, 48 h; how it was run: as §1
NCI-H226 = assay: Cytotoxicity against human NCI-H226 cells assessed as growth inhibition after at 30 ug/ml 48 hrs by SRB assay; details: NCI-H226, 48 h; how it was run: as §1
A549 = assay: Cytotoxicity against human A549 cells assessed as growth inhibition after at 30 ug/ml 48 hrs by SRB assay; details: A549, 48 h; how it was run: as §1

SMILES	inhibition at 30 µg/mL (A498) [%]	inhibition at 30 µg/mL (PC-3) [%]	inhibition at 30 µg/mL (NCI-H226) [%]	inhibition at 30 µg/mL (A549) [%]
CC(=O)OC[C@H]1[C@H]2[C@H](O)[C@]3(C(C)(C)O)C[C@H](O)C(C)=C3[C@@H](O)[C@H](OC(=O)c3ccccc3)[C@]2(C)[C@@H](OC(C)=O)C[C@@H]1OC(C)=O [TASUMATROL F]	83	95	78.5	72.6
CC(=O)O[C@@]12CO[C@@H]1C[C@H](O)[C@@]1(C)C(=O)[C@H](O)C3=C(C)[C@@H](O)C[C@@](O)([C@@H](OC(=O)c4ccccc4)[C@H]21)C3(C)C	27	1.6	5.7	12.2
CC(=O)O[C@@]12CO[C@@H]1C[C@H](O)[C@]1(C)[C@@H]2[C@H](OC(=O)c2ccccc2)[C@]23C[C@H](O)C(C)=C2[C@@]1(O)C(=O)OC3(C)C [WALLIFOLIOL]	27.9	6.4	29.1	16.7
CC(=O)O[C@H]1C[C@H]2OC[C@@]2(OC(C)=O)[C@H]2[C@H](OC(=O)c3ccccc3)[C@]3(C(C)(C)O)C[C@H](O)C(C)=C3[C@@H](O)[C@H](OC(C)=O)[C@]12C	21.7	1.9	19.9	27.1
CC(=O)O[C@H]1C[C@H](OC(C)=O)[C@]2(C)[C@@H]3[C@H](OC[C@]13OC(=O)c1ccccc1)[C@]1(C(C)(C)O)C[C@H](O)C(C)=C1[C@@H](O)[C@@H]2OC(C)=O [TASUMATROL G]	15.3	58.9	78.9	24.1
CC(=O)O[C@H]1C(=O)[C@@]2(C)[C@H]([C@H](OC(=O)c3ccccc3)[C@]3(O)C[C@H](OC(=O)[C@H](O)[C@@H](NC(=O)c4ccccc4)c4ccccc4)C(C)=C1C3(C)C)[C@]1(OC(C)=O)CO[C@@H]1C[C@@H]2O [PACLITAXEL]	98.2	91.7	71.2	79.7
CC(=O)OC[C@]1(O)[C@@H](OC(C)=O)C[C@H](OC(C)=O)[C@]2(C)[C@@H]1[C@H](O)[C@]1(C(C)(C)O)C[C@H](O)C(C)=C1[C@@H](O)[C@@H]2OC(=O)c1ccccc1 [TASUMATROLS E]	100	94.7	84.8	91.3
CC(=O)O[C@H]1C(=O)[C@@]2(CO)[C@H]([C@H](OC(=O)c3ccccc3)[C@]3(O)C[C@H](O)C(C)=C1C3(C)C)[C@]1(OC(C)=O)CO[C@@H]1C[C@@H]2O	26.7	47.7	44.6	0
C=C1[C@@H](O)C[C@H](OC(C)=O)[C@@]2(COC(=O)c3ccccc3)[C@@H](OC(C)=O)[C@H](OC(C)=O)[C@]3(O)[C@@]4(C)CO[C@]3(C)C(=O)C[C@H]4[C@@H](OC(C)=O)[C@H]12 [TAXININ M]	24.3	0	11.1	14.6
CC(=O)O[C@@]12CO[C@@H]1C[C@H](O)[C@@]1(C)C(=O)[C@H](O)C3=C(C)C(=O)C[C@@](O)([C@@H](OC(=O)c4ccccc4)[C@H]21)C3(C)C	29.7	65.3	49.2	43.9
CC(=O)O[C@H]1C[C@H](OC(C)=O)[C@]2(C)[C@@H]([C@@H]1CO)[C@H](OC(C)=O)[C@]1(C(C)(C)O)C[C@H](O)C(C)=C1[C@@H](O)[C@@H]2OC(C)=O [TAXAYUNTIN G]	21.2	1.4	29.3	0
CC(=O)O[C@@]12CO[C@@H]1C[C@H](O)[C@@]1(CO)C(=O)[C@H](O)C3=C(C)[C@@H](O)C[C@@](O)([C@@H](OC(=O)c4ccccc4)[C@H]21)C3(C)C	16.6	2.3	32	0
CC(=O)O[C@@]12CO[C@@H]1C[C@H](O)[C@@]1(C)C(=O)C(=O)C3=C(C)[C@@H](O)C[C@@](O)([C@@H](OC(=O)c4ccccc4)[C@H]21)C3(C)C	79.1	100	97.3	54.7
CC(=O)O[C@H]1C(=O)[C@@]2(CO)[C@H]([C@H](OC(=O)c3ccccc3)[C@]3(O)CC(=O)C(C)=C1C3(C)C)[C@]1(OC(C)=O)CO[C@@H]1C[C@@H]2O	79.8	88.2	84.7	45.4

Source: ChEMBL document CHEMBL1158686, “Three new taxane diterpenoids from Taxus sumatrana” (2005)
